# Screening data from PubChem.
# PostGolgi yeast: growth inhibition of a yeast mutant, post-Golgi transport screen. post-Golgi transport phenotypic cell assay. inhibition, % at 10 µM. 0.9% of 98,000 active. AID 739;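 further: yeast cells grown in 1536-well plates; yeast grown about 18 h at 30C before absorbance read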
# Candida biofilm: kills Candida albicans biofilms | C. albicans biofilm + clotrimazole, Alamar Blue | inhibition, % at 6 µM | 0.14% of 85,000 active | AID 834;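 active means inhibition above 20%; inactive means inhibition below 20%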;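 further: preformed 24 hr biofilms exposed to compound for 48 hr; 0% = biofilm without compound and 100% = blank killed by clotrimazole plus chlorhexidine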
# FAK blocker: inhibitors of human focal adhesion kinase; Q05397; biochemical FAK kinase activity assay; inhibition, %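 (tested at 7 µM)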; 0.84% of 97,000 active; in the data active means inhibition above about 19%;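 further: 0% = DMSO and 100% = reference compound high control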
# Pyk2 oligo antag: blocks oligomerization of human Pyk2 in cells | Q14289 | z-score (the deposit names both 25 µM and 10 µM) | Q293 cells, Pyk2 FERM NanoBiT luminescence; hits give low values | 0.83% of 99,000 active;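 active means Z-score of -3 or lower, scaled per plate to the spread of control and sample wells; inactive means z-score above -3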;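 further: negative z-score means lost luminescence so less FERM oligomerization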
# Ecoli tolC: growth inhibitors of E. coli BW25113 tolC mutant. OD615. growth inhibition, % at 10 µM (by protocol). 2.2% of 65,000 active;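 active means growth inhibition at or above a cutoff equal to the mean over every tested compound plus 3 SD, cut at about 60% in these data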;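 further: growth measured after 20 h incubation at 37 °C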
#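 Doses: one dose of 10 µM final / Material: E. coli BW25113 ΔtolC::kan, tolC deletion mutant strain / Buffer or medium: LB with kanamycin 50 µg/mL / Evaluation: percent growth inhibition / Detection: optical density read at 615 nm / Incubation: 37 °C, 20 h exposure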
# PostGolgi ctrl: yeast control strain growth, post-Golgi counter-screen; efflux-deficient yeast background strain, growth absorbance A615, 16 h; 5% of 98,000 active; inhibition, % at 10 µM; AID 738
# Active calls of the source: *; nt = no result shown. Sampled rows, rich in hits. Any-hit rate of the full collection: about 6.9%. Unless noted, no stated cut-off is given here; in the data, active means inhibition above about 30%; inactive means the rest.
SMILES,PostGolgi yeast,Candida biofilm,FAK blocker,Pyk2 oligo antag,Ecoli tolC,PostGolgi ctrl
Cc1c(C)n(CC(O)CN2C(=O)c3ccccc3S2(=O)=O)c2ccccc12 (centres undefined),2.2,4.1,1.4,-0.38,nt,33.2*
CCS(=O)(=O)Nc1ccc(C2=NN(C(=O)c3ccco3)C(c3ccc(C)cc3)C2)cc1 (centres undefined),-3.7,nt,-0.3,-3.04*,nt,-4.8
Cc1ccc(/C=N/NC(=O)CSc2nc3nc(C)cc(C)n3n2)cc1,-6.8,nt,0.4,1.82,nt,0.3
O=C(NCc1cccs1)c1ccc(CS(=O)(=O)c2ccc(Cl)cc2)o1,-4.3,2.5,-2.4,0.81,nt,6.3
CN(C)c1ccc(C2NCC(CCl)O2)cc1 (centres undefined),11.0,nt,5.3,0.77,nt,5.3
Cc1c(C(=O)N2CCCCC2)nnn1-c1nonc1N,-8.5,5.1,-0.9,-0.14,nt,0.0
COc1ccc(CN(C)c2ncnc(N)n2)cc1,-4.2,5.1,-2.7,1.23,nt,7.4
CCN1C(c2ccccc2)=C(c2ccccc2)S/C1=C/C=C1\SC(=S)N(C)C1=O,nt,4.2,-1.9,-0.34,nt,nt
Cc1ccc(OCc2nnc(SCc3ccc(C#N)cc3)n2-c2ccc(C)cc2)cc1,-1.6,6.5,1.0,-0.16,nt,38.7*
Cc1cc(C)nc(N(C#N)CCOc2ccc(Cl)cc2)n1,nt,5.2,-0.9,-4.24*,nt,nt
Cn1[nH]c(=O)c(Cl)c(Cl)c1=O,11.4,nt,0.0,0.55,nt,8.3
c1ccc2c(c1)oc1c(N3CCN(Cc4ccc5c(c4)OCO5)CC3)ncnc12,7.3,2.5,4.8,-1.7,100.0*,12.1
CC(C)C(CCNC(=O)CC(Cc1ccccc1)c1ccco1)c1ccco1 (centres undefined),1.8,-3.5,-2.6,-0.29,nt,0.3
COc1ccc(N2C(=O)CC(N3CCN(c4ccc(S(C)(=O)=O)cc4)CC3)C2=O)cc1 (centres undefined),4.2,7.1,0.9,0.59,nt,0.7
CCCCCCCCCCn1c2c(c(=N)c3c1CCC3)CCC2,11.2,1.1,7.5,-1.31,nt,97.4*
CCOc1cc2[nH]c(=S)n(CCN3CCC(C)CC3)c(=O)c2cc1OCC,7.8,9.8,-0.3,1.89,nt,-3.5
CCOC(=O)c1cnc(-n2nc(C)cc2C)nc1NCCO,13.9,3.9,-3.6,0.66,nt,1.2
COc1ccc(C(=O)Nc2nc(C)c(C(=O)N(C)C)s2)cc1OC,9.3,7.9,2.5,-0.35,-7.2,33.6*
CCc1ccc(OCC(=O)N(C)CCC#N)c(Br)c1,-14.1,5.3,-0.1,0.06,-15.5,39.0*
Cc1nn(-c2ccc(F)cc2)c2sc(C(=O)N3CCCCCC3)cc12,-6.8,-2.6,5.1,0.24,96.9*,31.3*
CN(C)S(=O)(=O)N1CCN(CC(O)COc2ccc3cc(Br)ccc3c2)CC1 (centres undefined),7.2,4.0,-0.4,-1.8,49.7,41.1*
CCCCOc1ccc(C(=O)Oc2ccc(C)nc2)cc1,-1.2,6.4,0.6,2.97,52.8,9.9
Cn1c(=O)c2c(SCC(=O)N3CCN(c4ccccc4)CC3)nc(C3CC3)nc2n(C)c1=O,nt,8.3,nt,nt,-2.9,nt
COc1ccc(-c2nn(CC(=O)Nc3ccc(Cl)c(Cl)c3)c(=O)c3ccccc23)cc1,7.0,1.3,0.8,-0.92,nt,32.2*
Clc1ccc(-n2ncc3c(NCc4ccccn4)ncnc32)cc1,-3.1,4.2,4.4,1.35,12.1,31.8*
Clc1ccc(-c2n[nH]c3c2CCC3)c(Cl)c1,107.0*,3.4,7.9,-1.97,nt,47.4*
Cc1ccc(-n2ncc3c(NCc4ccccn4)ncnc32)c(C)c1,2.6,3.6,2.4,-0.14,6.7,13.0
COc1ccc(C/C(N)=N/OC(=O)C(c2ccccc2)c2ccccc2)cc1OC,-0.5,nt,3.0,-1.88,nt,23.9
Cc1cccc(C(=O)N2CCN(c3ccc([N+](=O)[O-])c(NCc4ccco4)c3)CC2)c1,-1.1,nt,0.2,-1.22,nt,38.8*
